Screens as filed in PubChem BioAssay.
Sampled rows, rich in hits. Any-hit rate of the full collection: about 6.4%.
Jurkat tox 60K – cytotoxicity toward Jurkat T cells, primary screen, cytotoxicity control, cell-based, Jurkat E6.1, 60K MLSMR library; AID 463, 2006; actives 1.2% (n = 56,000); Jurkat E6.1 viability, ATP luminescence, 48 h; inhibition, % at 4 µM;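 active = inhibition above the mean inhibition of all tested compounds plus 3 SD, cut at about 28% in these data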
HUVEC inhibit – inhibitors of HUVEC proliferation, primary screen, cell-based, 384-well. CellTiter-Glo luminescence, 72 h; hits give low values. viability, % at 10 µM (by protocol). actives 1.1% (n = 86,000). AID 648, 2007;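 active = viability at or below 30%; inactive = viability above 30%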;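 note: 100% = median luminescence of DMSO-only cell control wells on each plate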
Lung fibro prol – antiproliferative effect on LL 47 fibroblasts – human, LL 47 cells, CellTiter-Glo luminescence, primary screen. LL 47 human lung fibroblast viability, ATP luminescence; hits give low values. viability, % at 10 µM. actives 1.1% (n = 85,000);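 active = viability at or below 50% in the single dose screen; inactive = viability above 50%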;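 note: compound exposure lasted 72 h before the ATP readout; 100% = median luminescence of untreated cell-only wells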
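Material: human lung fibroblast line LL 47, low passage; Evaluation: viability percentage against median untreated-cell control; Buffer or medium: 15% FBS in IMEM; Incubation: 72 h compound exposure at 37 °C after overnight plating; Dosing: 0.1% DMSO in all compound wells; Measured by: CellTiter-Glo luminescence.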
H69AR inhibit – proliferation blockers of H69AR lung cancer cells, primary screen, cell-based, human, 86K library. viability, % at 10 µM. H69AR lung tumor viability, ATP luminescence, 72 h; hits give low values. actives 6% (n = 85,000). AID 598, 2007;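 active = viability at or below 40%; inactive = viability above 40%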;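 note: multidrug resistant small cell line overexpressing MRP-1 efflux transporter; 100% = mean luminescence of untreated control wells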
Active calls of the source: *; x = no result shown.

SMILES	Jurkat tox 60K	HUVEC inhibit	Lung fibro prol	H69AR inhibit
CCCSc1nsc(NC(=O)C(c2ccccc2)c2ccccc2)n1	x	68	87	18*
O=C(Oc1nsnc1N1CCOCC1)N(c1ccccc1)c1ccccc1	-3	93	x	84
N/C(=N\S(=O)(=O)c1ccc(Cl)s1)c1ccccc1	x	93	101	96
Cc1ccc(CC(=O)Nc2ccccc2N2CCOCC2)cc1C	x	97	98	79
CCCC(=O)NC(c1ccco1)c1cc(Cl)c2cccnc2c1O (configuration not stated)	29	12*	3.1*	0.9*
CCOC(=O)c1ccc(-n2c(=S)sc3c(=O)[nH]c(C)nc32)cc1	x	100	97	94
Cc1ccccc1Cc1c(C)nc2c(C(=O)NCc3ccco3)cnn2c1C	8	92	106	40*
CC(=O)Nc1ccc(S(=O)(=O)NC2=C(N3CCN(Cc4ccccc4)CC3)C(=O)c3ccccc3C2=O)cc1	x	7.0*	103	31*
N#CCCSc1nc(N2CCOCC2)c2c(c1C#N)CCCC2	x	89	81	38*
CCOC(=O)c1c(NC(=O)CSc2nnnn2C)sc(CC)c1C	16	69	86	80
CC1CCc2c(sc3ncnc(SCC(=O)c4ccccc4)c23)C1 (configuration not stated)	x	82	99	44
COC(=O)c1cc2ccsc2n1CC(=O)Nc1cc(Cl)ccc1OC	86*	x	x	x
Nn1c(SCC(=O)Nc2ccc(F)c(F)c2)nnc1C1CCCCC1	8	95	x	89
O=C1CSC(=S)N1CC1CCCO1 (configuration not stated)	4	95	93	20*
CC1Cc2ccccc2N1Cc1cc(=O)n2ccsc2n1 (configuration not stated)	-1	109	99	82
O=C(COC(=O)Cc1ccc(S(=O)(=O)N2CCCCC2)s1)Nc1ccc2c(c1)OCO2	6	92	103	25*
Cc1ccc2nc(/C(C#N)=N/O)[nH]c2c1	-3	94	96	80
Cc1ccc(NC(=O)Cn2cnc3c(=O)n(C)c(=O)n(C)c32)c(C)c1	x	100	94	93
COc1cccc(/C=C/C(=O)c2c(O)cc(C)oc2=O)c1O	x	61	69	4.0*
COc1ccc(S(=O)(=O)Nc2ccccc2C(F)(F)F)cc1	1	93	102	89
c1ccc2[nH]c(SN3CCOCC3)nc2c1	-2	108	99	65
CCOC(=O)Cc1c(C)nc2c(-c3ccc(OC)cc3)c(C)nn2c1C	x	71	77	23*
CN1CCc2c(sc3c2C(=O)NC(c2ccco2)N3)C1 (configuration not stated)	-5	100	101	83
CC(=O)C1=C(O)C(=O)N(c2ccc(C)cc2)C1c1ccccn1 (configuration not stated)	x	99	97	108
CN=C1SC(CC(=O)Nc2sc3c(c2C#N)CCCC3)C(=O)N1C (configuration not stated)	x	87	98	21*
SMILES	Jurkat tox 60K	HUVEC inhibit	Lung fibro prol	H69AR inhibit
Nn1c(SCC(=O)Nc2ccccc2)nnc1-c1cccnc1	6	102	96	100
N#Cc1ncc(C(F)(F)F)cc1Sc1ccc(N)cc1	x	89	94	36*
CCOc1ccc(NC(=O)CN2CCN(C3c4ccccc4-c4ccccc43)CC2)cc1	x	78	89	32*
Cc1cc(C)nc(NC(=O)c2ccc(Cl)c(Cl)c2)n1	x	100	104	107
Clc1ccc(CCNc2ncnc3nc[nH]c23)cc1	35*	x	x	x
CCOC(=O)N1CCN(S(=O)(=O)c2ccc(C(=O)Nc3sc4c(c3C#N)CCC4)cc2)CC1	0	47	84	28*
CC1CC(NS(=O)(=O)c2cccs2)CC(C)(C)C1 (configuration not stated)	x	96	97	94
COc1cc2nc(N3CCN(C(=O)c4ccco4)CC3)nc(N)c2cc1OC	x	87	22*	10*
CCSC1=N/C(=C\c2ccc(C(=O)O)cc2)C(=O)S1	4	91	100	82
N/C(=N\OC(=O)c1ccc(Cl)cc1)c1cccnc1	x	85	106	70
CCOc1ccc(N(Cc2cc3ccc(C)cc3[nH]c2=O)S(C)(=O)=O)cc1	x	104	101	77
Nc1ccc(-n2c(N)c(C(=O)NCc3ccc4c(c3)OCO4)c3nc4ccccc4nc32)cc1	4	83	89	61
O=C(CCc1ccc(S(=O)(=O)N2CCOCC2)cc1)N1CCN(Cc2ccc3c(c2)OCO3)CC1	x	101	97	73
CCCC(O)(c1ccc(Cl)cc1)C(CN1CCOCC1)c1ccccc1 (configuration not stated)	x	106	96	40*
CC(=O)c1c(C)oc(C)c1CSCc1ccc(C(=O)O)o1	-1	103	97	62
Cc1nc(SCC(=O)NCCc2ccc(Cl)cc2)nc(C)c1C	x	95	103	86
Fc1ccc(/C=C2\CCCC3=C2Nc2ncnn2C3c2ccc(F)cc2)cc1 (configuration not stated)	x	37	56	22*
CCCCOc1ccc(C2OC34CCCCC3C(C#N)(C#N)C2(C#N)C(=N)O4)cc1 (configuration not stated)	x	84	88	43
CCOc1ccc(Br)cc1C1NC(=O)c2c(sc3c2CCN(C)C3)N1 (configuration not stated)	4	78	88	39*
O=C(Nc1cccc(Cl)c1)Nc1cccc(Cl)c1	x	82	95	85
CCn1c(SCC(=O)c2c[nH]c3ccccc23)nnc1-c1cccs1	58*	87	98	46
Cc1onc(-c2ccccc2)c1C(=O)n1cccn1	2	103	105	94
COc1ccc(N2CCn3c2nc2c3c(=O)n(CCCc3ccccc3)c(=O)n2C)c(OC)c1	50*	68	69	84
Cc1cccc(N2CCN(C(=O)c3ccc4nc(-c5ccco5)c(-c5ccco5)nc4c3)CC2C)c1 (configuration not stated)	x	23*	87	54
Cc1cccc(-c2cc3nc4c(c(N5CCC6(CC5)OCCO6)n3n2)CCCC4)c1	3	84	88	31*
SMILES	Jurkat tox 60K	HUVEC inhibit	Lung fibro prol	H69AR inhibit
CC1=C(C(=O)OCc2ccc3c(c2)OCO3)C(c2ccc(F)cc2)NC(=O)N1 (configuration not stated)	84*	x	x	x
CCN(CC)S(=O)(=O)c1ccc(NC(=O)CSc2nnc(-c3ccc(F)cc3)o2)cc1	1	94	104	54
c1ccc(CN2CCN(c3nc(-c4ccccn4)nc4ccccc34)CC2)cc1	x	14*	45*	3.2*
CN(Cc1ccccc1)c1nc2c(c(=O)[nH]c(=O)n2C)n1CCSc1ncccn1	x	93	96	90
O=C(C1=C(O)/C(=C/c2ccc(O)cc2)CCC1)C(F)(F)F	x	83	99	29*
COC(=O)c1[nH]c2c(c1C)C(=O)CC(c1ccccc1)C2 (configuration not stated)	98*	46	59	19*
O=C1CCCC2=C1C(c1ccco1)Nc1ccc(C(=O)c3ccccc3)cc1N2 (configuration not stated)	29	68	84	13*
c1coc(-c2nc3c4c5c(sc4ncn3n2)CCCC5)c1	0	95	99	57
CCOC(=O)C1=C(N)n2c(s/c(=C/c3ccccc3)c2=O)=C(C(=O)OCC)C1c1ccccc1 (configuration not stated)	x	99	66	9.5*
